From ChEMBL document CHEMBL1148581, “Antimalarial and antiplasmodial activities of norneolignans. Syntheses and SAR” (J Med Chem, 2006) come the findings set out here.

SMILES strings stand for the structures. ≈ marks a conversion by molar mass, not a printed value. Calls of active or inactive are those of the source. No cut-off for these calls is given here.

The subject of one test is Plasmodium falciparum. Put plainly: Antiplasmodial activity against Plasmodium falciparum 3D7. It counts as functional, organism-based. Summed up:
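Desjardins [³H]phenylalanine incorporation method (Ziegler modification). Parasitized erythrocytes (blood type 0, 5% hematocrit, 2-3% parasitemia) mixed with compounds in RPMI 1640/HEPES with 0.45% Albumax II, L-glutamine, hypoxanthine, gentamicin; final DMSO ≤0.5%. 24 h at 37 °C under 93% N₂/5% CO₂/2% O₂, then label added for further 24 h; filter-harvested, scintillation counted. Three experiments, each in triplicate; IC50.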

Test [1] relates to Mus musculus. The test can be described thus: Antimalarial activity in NMRI mice (Mus musculus) infected with Plasmodium berghei K173 at 25 mg/kg. The test is classed as functional. Summed up: (§1)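 Mice inoculated day 0 with 1×10⁶ P. berghei K173-infected red cells in 0.2 mL 0.9% saline; five mice per group. At day 4 (parasitemia 2-9%), ip dosing in 0.9% saline with 10% Tween 80, pH 4.5, on days 4 and 5; control group untreated or vehicle-injected. Day-5 tail-vein blood smear, Giemsa-stained, infected cells counted microscopically; % inhibition versus control.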

In test [2] the test system is Mus musculus. Put plainly: Antimalarial activity in NMRI mice (Mus musculus) infected with Plasmodium berghei K173 at 50 mg/kg. It counts as functional. Summed up: as §1
Test [3] deals with Mus musculus. Put plainly: Antimalarial activity in NMRI mice (Mus musculus) infected with Plasmodium berghei K173 at 100 mg/kg. It counts as functional. Put shortly: as §1
The species entered for another test is Oryctolagus cuniculus. The test can be described thus: Inhibitory activity against SERCA in rabbit muscle at 3.5 ug/mL. The test is classed as tissue-based. The following applies: Muscle tissue.

With `C=CCOc1ccc(/C=C/C(CC)c2ccc(OC)cc2OC)cc1` (configuration not stated), the half-inhibitory concentration (IC50) with Plasmodium falciparum was 4 µg/mL (≈ 11.8 µM).
In turn, `C=CC(/C=C/c1ccc(OC)c(OC)c1OC)c1cccc(F)c1` (configuration not stated) gave an IC50 in the test with Plasmodium falciparum of 6 µg/mL (≈ 18.3 µM). Compared with the last compound, the IC50 is about 1.5-fold higher.
For `C=CC(/C=C/c1ccc(F)cc1F)c1ccc(OC)cc1OC` (configuration not stated), the IC50 in the test with Plasmodium falciparum is 7 µg/mL (≈ 22.1 µM).
For the compound `CCC(/C=C/c1ccccc1Br)c1ccc(OC)cc1OC` (configuration not stated), it took 5.4 µg/mL (≈ 14.9 µM) to reach half-maximal inhibition in the test on Plasmodium falciparum (IC50).
`CCC(/C=C/c1ccc(F)cc1)c1ccc(F)cc1` (configuration not stated) gave an IC50 in the test on Plasmodium falciparum of 13 µg/mL (≈ 50.3 µM).
For the compound `CCC(/C=C/c1ccc(F)cc1F)c1ccc(OC)cc1OC` (configuration not stated), in the test on Plasmodium falciparum, half-maximal inhibition (IC50) required 3.9 µg/mL (≈ 12.3 µM).
In the case of `COc1ccc(C2CC(c3ccccc3Br)OC2C)c(OC)c1` (configuration not stated), half-maximal inhibition in the test with Plasmodium falciparum (IC50) required 3 µg/mL (≈ 7.95 µM). The IC50 values of the last two compounds are within 1.5-fold of each other.
Compound `C=CC(/C=C/c1ccccc1CN(C)C)c1ccc(Cl)cc1Cl` (configuration not stated) had an IC50 in the test with Plasmodium falciparum of 3 µg/mL (≈ 8.66 µM).
`COc1ccc(C2CC(c3ccc(Cl)cc3Cl)OC2C)c(OC)c1` (configuration not stated) gave a concentration for half-maximal inhibition (IC50) in the test on Plasmodium falciparum of 6.9 µg/mL (≈ 18.8 µM).
In turn, `C=CCOc1ccc(/C=C/C(CCCC)c2ccc(OC)cc2OC)cc1` (configuration not stated) displayed an IC50 in the test on Plasmodium falciparum of 2.7 µg/mL (≈ 7.37 µM).
Regarding `C=CCOc1ccc(C(O)CC(C=C)c2ccc(OC)cc2OC)cc1` (configuration not stated), the IC50 in the test with Plasmodium falciparum was found to be 16 µg/mL (≈ 45.1 µM).
Regarding `C=CCOc1ccc(CCC(CCCC)c2ccc(OC)cc2OC)cc1` (configuration not stated), the IC50 with Plasmodium falciparum is 2.2 µg/mL (≈ 5.97 µM). In the test with Mus musculus [1], this compound returned an inhibition in vivo at 25 mg/kg of 25%. Also, the inhibition in vivo at 50 mg/kg in the test on Mus musculus [2] came out at 49%. This compound showed an inhibition in vivo at 100 mg/kg in the test on Mus musculus [3] of 59%. The inhibition entry in the test filed under Oryctolagus cuniculus was “inactive”.
The compound `C=CC(/C=C/c1ccccc1Br)c1ccc(OC)cc1OC` (configuration not stated) gave an IC50 in the test with Plasmodium falciparum of 8.8 µg/mL (≈ 24.5 µM).
In the case of `C=CCOc1ccc(CCC(CC)c2ccc(OC)cc2OC)cc1` (configuration not stated), in the test with Plasmodium falciparum, half-maximal inhibition (IC50) was put at 3 µg/mL (≈ 8.81 µM).
Still for that read-out and setting: as for `C=CCOc1ccc(CCC(C=C)c2ccc(OC)cc2OC)cc1` (configuration not stated), the figure is 5.2 µg/mL (≈ 15.4 µM).
In the test on Plasmodium falciparum, `C=CC(/C=C/c1ccc(Cl)cc1Cl)c1ccc(OC)cc1OC` (configuration not stated) had an IC50 of 1.5 µg/mL (≈ 4.29 µM). For the same compound, in the test on Mus musculus [1], the inhibition in vivo at 25 mg/kg came out at 57%. In addition, the inhibition result in the test listed under Oryctolagus cuniculus is “inactive”.
In turn, `CCC(/C=C/c1ccccc1CN(C)C)c1ccc(Cl)cc1Cl` (configuration not stated) came in with an IC50 in the test with Plasmodium falciparum of 4.1 µg/mL (≈ 11.8 µM).
`CCC(/C=C/c1ccc(Cl)cc1Cl)c1ccc(OC)cc1OC` (configuration not stated): the IC50 with Plasmodium falciparum is 4.2 µg/mL (≈ 12 µM).
Still for that read-out and setting: as for `CCC(/C=C/c1ccc(OC)cc1OC)c1ccc(Cl)cc1Cl` (configuration not stated), the figure is 6 µg/mL (≈ 17.1 µM); as for `C=CCOc1ccc(/C=C/C(C=C)c2ccc(OC)cc2OC)cc1` (configuration not stated), 7 µg/mL (≈ 20.8 µM); as for `C=CC(/C=C/c1ccc(OC)cc1OC)c1ccc(Cl)cc1Cl` (configuration not stated), 7 µg/mL (≈ 20 µM).
As for `CCC(/C=C/c1ccccc1F)c1cc(OC)cc(OC)c1` (configuration not stated), it took 6 µg/mL (≈ 20 µM) to reach half-maximal inhibition in the test with Plasmodium falciparum (IC50). This IC50 and that of the compound before are within 1.5-fold of each other.
`C=CC(/C=C/c1ccccc1F)c1cc(OC)cc(OC)c1` (configuration not stated): in the test on Plasmodium falciparum, the IC50 was 6 µg/mL (≈ 20.1 µM).
Take `CCC(/C=C/c1ccc(OC)c(OC)c1OC)c1cccc(F)c1` (configuration not stated): the midpoint of inhibition in the test with Plasmodium falciparum, the IC50, lay at 3.9 µg/mL (≈ 11.8 µM).
Consider `C=CCOc1ccc(CCCc2ccc(OC)cc2OC)cc1`, for which, in the test on Plasmodium falciparum, the IC50 turned out to be 9.5 µg/mL (≈ 30.4 µM).
`CCC(/C=C/c1ccccc1C(F)(F)F)c1ccc(Cl)cc1Cl` (configuration not stated) gave an IC50 in the test with Plasmodium falciparum of 6 µg/mL (≈ 16.7 µM). Compared with the last compound, the IC50 is about 1.6-fold lower.
`C=CC(/C=C/c1ccc(O)cc1)c1ccc(O)cc1` (racemic) gave an IC50 with Plasmodium falciparum of 13 µg/mL (≈ 51.5 µM). Against the preceding compound, the IC50 is about 2.2-fold higher.
In the test with Plasmodium falciparum, `C=C[C@H](/C=C/c1ccc(O)cc1)c1ccc(O)cc1` had a concentration for half-maximal inhibition (IC50) of 14 µg/mL (≈ 55.5 µM). This IC50 and that of the compound before are within 1.5-fold of each other.
The same measure, in the same setting: under `C=CC(/C=C/c1ccc(F)cc1)c1ccc(F)cc1` (configuration not stated) stands 10 µg/mL (≈ 39 µM); under `C=C[C@@H](/C=C/c1ccc(O)cc1)c1ccc(O)cc1`, 20 µg/mL (≈ 79.3 µM); under `C=CC(/C=C/c1ccccc1C(F)(F)F)c1ccc(Cl)cc1Cl` (configuration not stated), 8.2 µg/mL (≈ 23 µM).

For orientation: IC50 means the concentration at which inhibition is half-maximal. Usually inhibition in vivo stands for the relative decrease from the control value, in per cent. High values mean a strong effect, low ones a weak effect.
